Data from ChEMBL document CHEMBL1158464, “Structure-activity relationships and cancer-cell selective toxicity of novel inhibitors of glioma-associated oncogene homologue 1 (Gli1) mediated transcription” (J Med Chem, 2009).
Calls of active or inactive are those of the source. The rule behind the calls is not given here.

Columns and labels:
HepG2 = assay: Cytotoxicity against human HepG2 cells at 40 uM/well after 68 hrs by alamar blue assay; assay type: functional, cell-based
Outline: (§1)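 Cells plated in appropriate medium 24 h before compound. A 10 mM DMSO stock was diluted in EMEM to 160 µM (4×) and added in triplicate to a final 40 µM. Incubated 68 h at 37 °C, then Alamar Blue for 4 h at 37 °C. Fluorescence read at ex 510/em 590 nm. Viability taken relative to DMSO control wells.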

LN-229 = assay: Cytotoxicity against human LN229 cells at 40 uM/well after 68 hrs by alamar blue assay; assay type: functional, cell-based; outline: as §1
[1] = molecular target: T1, Zinc finger protein GLI1 (Homo sapiens) (UniProt P08151); assay: Inhibition of exogenously transfected human Gli1-mediated transcriptional activity in mouse C3H10T1/2 cells at 20 uM after 24 hrs by luciferase reporter gene assay; assay type: cell-based; conditions: C3H 10T1/2
T1 sequence (whole entry): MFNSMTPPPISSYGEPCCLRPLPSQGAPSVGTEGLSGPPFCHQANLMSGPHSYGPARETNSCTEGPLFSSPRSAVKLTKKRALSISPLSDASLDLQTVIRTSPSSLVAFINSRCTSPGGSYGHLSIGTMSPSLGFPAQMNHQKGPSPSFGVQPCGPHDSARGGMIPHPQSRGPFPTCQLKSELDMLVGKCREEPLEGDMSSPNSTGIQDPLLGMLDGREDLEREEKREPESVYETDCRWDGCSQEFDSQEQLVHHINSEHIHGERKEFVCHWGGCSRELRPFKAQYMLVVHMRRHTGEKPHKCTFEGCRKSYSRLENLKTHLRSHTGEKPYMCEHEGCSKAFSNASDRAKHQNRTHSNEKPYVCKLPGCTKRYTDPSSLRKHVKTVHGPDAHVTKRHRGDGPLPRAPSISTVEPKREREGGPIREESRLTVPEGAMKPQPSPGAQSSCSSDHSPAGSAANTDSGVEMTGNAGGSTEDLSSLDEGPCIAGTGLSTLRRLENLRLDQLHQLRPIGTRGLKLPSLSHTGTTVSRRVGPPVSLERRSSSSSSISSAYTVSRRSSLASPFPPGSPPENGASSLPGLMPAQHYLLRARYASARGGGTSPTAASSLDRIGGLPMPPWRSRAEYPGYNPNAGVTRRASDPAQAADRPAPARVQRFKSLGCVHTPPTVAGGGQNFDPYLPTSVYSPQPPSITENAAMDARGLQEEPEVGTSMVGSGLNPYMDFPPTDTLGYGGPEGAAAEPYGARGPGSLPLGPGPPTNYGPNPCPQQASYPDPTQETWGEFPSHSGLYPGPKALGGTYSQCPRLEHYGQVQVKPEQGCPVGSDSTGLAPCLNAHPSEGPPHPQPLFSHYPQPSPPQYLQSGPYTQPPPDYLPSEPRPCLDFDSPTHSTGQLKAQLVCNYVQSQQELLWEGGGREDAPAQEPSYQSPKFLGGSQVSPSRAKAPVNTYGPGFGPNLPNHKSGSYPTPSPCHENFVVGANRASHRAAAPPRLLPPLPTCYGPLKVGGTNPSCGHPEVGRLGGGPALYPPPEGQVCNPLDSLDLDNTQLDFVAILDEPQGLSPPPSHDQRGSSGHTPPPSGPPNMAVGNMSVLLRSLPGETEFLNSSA
Outline: (§2)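 They were replated 18 h later, given compound or DMSO 6 h after plating, and exposed for 24 h at 37 °C, 5% CO2. Lysate was read by dual luciferase as firefly/Renilla, triplicate, DMSO = 0%. IC50 came from curve fitting.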

MDA-MB-231 = assay: Cytotoxicity against human MDA-MB-231 cells at 40 uM/well after 68 hrs by alamar blue assay; assay type: functional, cell-based; outline: as §1
[2] = molecular target: T1, Zinc finger protein GLI1 (Homo sapiens); assay: Inhibition of exogenously transfected human Gli1-mediated transcriptional activity in mouse C3H10T1/2 cells at 40 uM after 24 hrs by luciferase reporter gene assay; assay type: cell-based; conditions: C3H 10T1/2; outline: as §2
DU-145 = assay: Cytotoxicity against human DU145 cells at 40 uM/well after 68 hrs by alamar blue assay; assay type: functional, cell-based; outline: as §1
SJRH30 = assay: Cytotoxicity against human Rh30 cells at 40 uM/well after 68 hrs by alamar blue assay; assay type: functional, cell-based; outline: as §1
Raji = assay: Cytotoxicity against human Raji cells at 40 uM/well after 68 hrs by alamar blue assay; assay type: functional, cell-based; outline: as §1
BJ = assay: Cytotoxicity against human TERT-immortalized human BJ cells at 40 uM/well after 68 hrs by alamar blue assay; assay type: cell-based; outline: as §1
Daoy = assay: Cytotoxicity against human DaOY cells at 40 uM/well after 68 hrs by alamar blue assay; assay type: functional, cell-based; outline: as §1

SMILES	Activity (HepG2)	Activity (LN-229)	inhibition [1]	Activity (MDA-MB-231)	inhibition [2]	Activity (DU-145)	Activity (SJRH30)	Activity (Raji)	Activity (BJ)	Activity (Daoy)
C[C@H](CNC(=O)c1ccc(O)cc1)c1cccc(C(=O)c2ccccc2)c1	inactive	inactive	Active	Active	Active	Active	Active	Active	Non-toxic	Active
C[C@H](C(=O)NCCc1ccc(Cl)cc1)c1cccc(C(=O)c2ccccc2)c1	inactive	inactive	Active	Active	Active	Active	Active	Active	Non-toxic	Active
C[C@H](CNC(=O)NCCc1ccc(O)cc1)c1cccc(C(=O)c2ccccc2)c1	inactive	inactive	Active	Active	Active	Active	Active	Active	Toxic	Active
COc1cccc(CCNC(=O)[C@@H](C)c2cccc(C(=O)c3ccccc3)c2)c1	inactive	inactive	Active	Active	Active	Active	Active	Active	Non-toxic	Active
COc1ccc(COC[C@@H](C)c2cccc(C(=O)c3ccccc3)c2)cc1	inactive	inactive	inactive	Active	inactive	Active	Active	Active	Non-toxic	Active
C[C@H](C(=O)NCc1ccc(O)cc1)c1cccc(C(=O)c2ccccc2)c1	inactive	inactive	Active	Active	Active	Active	Active	Active	Non-toxic	Active
C[C@H](C(=O)Nc1ccc(O)cc1)c1cccc(C(=O)c2ccccc2)c1	inactive	inactive	Active	Active	Active	Active	Active	Active	Non-toxic	Active
COCCN(CCc1ccc(O)cc1)C(=O)[C@@H](C)c1cccc(C(=O)c2ccccc2)c1	inactive	inactive	Active	Active	Active	Active	Active	Active	Non-toxic	Active
COc1ccc2c(c1)c(CC(=O)NCCc1ccc(O)cc1)c(C)n2C(=O)c1ccc(Cl)cc1	inactive	inactive	Active	Active	Active	Active	Active	Active	Non-toxic	Active
C[C@H](CNC(=O)Nc1ccc(O)cc1)c1cccc(C(=O)c2ccccc2)c1	inactive	inactive	Active	Active	Active	Active	Active	Active	Toxic	Active
